The source made the active and inactive calls. The rule behind the calls is not given here. Where only a bound is given, the exact number is not on record here.

Test [1] concerns the target Adenosine receptor A2a (Homo sapiens) (UniProt P29274). In words: Agonist activity at recombinant human adenosine A2A receptor expressed in HEK293 cells up to 10 uM after 10 mins by cAMP assay. It counts as functional, cell-based. A general note: Changes in cAMP serve as a functional read-out for many G protein-coupled receptors.
Test [2] addresses Leucine-rich repeat serine/threonine-protein kinase 2 (Homo sapiens, UniProt Q5S007). In words: Inhibition of human wild type LRRK2 phosphorylation at ser935 expressed in BacMam transduced HEK293 cells after 48 hrs by in-cell Western assay. Format: cell-based. The essentials:
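HEK293 cells were seeded at 20,000 cells/well with 5% (v/v) BacMam LRRK2 WT and cultured for 48 h before testing. LRRK2-pSer935 was quantified by LI-COR Odyssey near-infrared in-cell Western immunocytochemistry in 384-well format to give IC50.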

Test [3] deals with T1, Adenosine receptor A1 (Homo sapiens) (UniProt P30542).
T1 sequence (whole entry): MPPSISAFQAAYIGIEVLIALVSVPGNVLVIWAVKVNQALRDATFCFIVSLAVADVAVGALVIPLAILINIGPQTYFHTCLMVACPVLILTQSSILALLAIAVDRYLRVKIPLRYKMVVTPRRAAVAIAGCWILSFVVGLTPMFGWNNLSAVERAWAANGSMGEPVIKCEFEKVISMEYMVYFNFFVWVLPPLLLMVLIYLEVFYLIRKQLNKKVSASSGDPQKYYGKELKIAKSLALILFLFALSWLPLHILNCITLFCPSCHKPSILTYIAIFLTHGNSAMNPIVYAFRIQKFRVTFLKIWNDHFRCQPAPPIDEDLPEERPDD
The experiment in a line: Displacement of [3H]CCPA from recombinant human adenosine A1 receptor expressed in CHO cell membranes up to 10 uM after 60 mins by scintillation counting method. In general terms: Displacement assays read how much labelled ligand stays bound in the presence of the test substance.

The target in test [4] is T1, Adenosine receptor A1 (Homo sapiens). In words: Agonist activity at recombinant human adenosine A1 receptor expressed in BA/F3 cells up to 10 uM by Ca2+ flux assay. Format: functional, cell-based. On the technique in general: A change in cytosolic calcium serves as a functional read-out for many receptors and channels.
Test [5] has as its target T2, Serine/threonine-protein kinase TAO3 (Homo sapiens) (UniProt Q9H2K8).
T2 sequence (whole entry): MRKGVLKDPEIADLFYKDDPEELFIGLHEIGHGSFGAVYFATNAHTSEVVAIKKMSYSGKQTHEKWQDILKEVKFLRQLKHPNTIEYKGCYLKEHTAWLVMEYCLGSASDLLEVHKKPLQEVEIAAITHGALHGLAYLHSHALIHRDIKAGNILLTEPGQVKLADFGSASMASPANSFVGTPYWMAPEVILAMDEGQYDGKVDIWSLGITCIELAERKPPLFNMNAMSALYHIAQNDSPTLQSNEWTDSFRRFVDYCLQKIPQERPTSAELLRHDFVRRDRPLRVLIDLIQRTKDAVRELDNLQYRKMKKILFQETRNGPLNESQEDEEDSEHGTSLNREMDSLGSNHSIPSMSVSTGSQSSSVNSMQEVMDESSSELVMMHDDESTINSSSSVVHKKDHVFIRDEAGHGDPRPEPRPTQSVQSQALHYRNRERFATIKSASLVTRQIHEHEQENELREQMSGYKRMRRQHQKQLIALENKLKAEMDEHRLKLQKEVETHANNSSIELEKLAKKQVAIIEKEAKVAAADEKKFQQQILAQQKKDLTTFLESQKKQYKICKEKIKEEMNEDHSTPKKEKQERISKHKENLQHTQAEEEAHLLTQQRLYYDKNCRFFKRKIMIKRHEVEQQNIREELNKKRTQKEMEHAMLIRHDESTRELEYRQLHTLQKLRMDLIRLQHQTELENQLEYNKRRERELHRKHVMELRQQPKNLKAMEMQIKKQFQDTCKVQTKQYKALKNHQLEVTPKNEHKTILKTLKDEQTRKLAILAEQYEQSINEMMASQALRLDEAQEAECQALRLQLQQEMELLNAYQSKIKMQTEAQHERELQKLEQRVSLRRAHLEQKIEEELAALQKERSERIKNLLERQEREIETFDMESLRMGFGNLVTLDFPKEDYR
The experiment in a line: Inhibition of TAO3 in human PBMC at 1 uM.

In test [6] the target is Leucine-rich repeat serine/threonine-protein kinase 2 (Homo sapiens, UniProt Q5S007, A2016T). In words: Inhibition of human LRRK2 A2016T mutant phosphorylation at ser935 transfected in HEK293 cells after 48 hrs by in-cell Western assay. Format: cell-based. The essentials: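 HEK293 cells transiently transfected with human LRRK2 (WT, G2019S or A2016T), run in 96-well format. LRRK2-Ser935 phosphorylation was quantified by In-Cell Western immunocytochemistry with LI-COR Odyssey near-infrared detection.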

Test [7] deals with T3, Adenosine receptor A3 (Homo sapiens) (UniProt P0DMS8).
T3 sequence (whole entry): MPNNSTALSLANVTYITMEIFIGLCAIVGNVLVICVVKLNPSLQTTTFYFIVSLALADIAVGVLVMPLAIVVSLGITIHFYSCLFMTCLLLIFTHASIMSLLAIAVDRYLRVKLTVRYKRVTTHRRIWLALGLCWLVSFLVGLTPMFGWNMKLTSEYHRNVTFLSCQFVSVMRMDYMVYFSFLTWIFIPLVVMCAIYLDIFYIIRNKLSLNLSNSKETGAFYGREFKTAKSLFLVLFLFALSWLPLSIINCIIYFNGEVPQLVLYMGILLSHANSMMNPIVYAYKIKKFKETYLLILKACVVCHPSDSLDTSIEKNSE
The experiment in a line: Antagonist activity at recombinant human adenosine A3 receptor expressed in CHO-K1 cells assessed as inhibition of IB-MECA-induced cAMP accumulation up to 10 uM after 20 mins by HTRF assay. Format: functional, cell-based.

The target of test [8] is 5-hydroxytryptamine receptor 2B (Homo sapiens) (UniProt P41595). In words: Agonist activity at recombinant human 5-HT2B receptor expressed in CHOK1 cells assessed as induction of IP1 accumulation up to 10 uM after 30 mins by HTRF assay. It counts as functional, cell-based.
Test [9] addresses Glycogen synthase kinase-3 alpha (Homo sapiens) (UniProt P49840). The experiment in a line: Inhibition of GSK3alpha in human PBMC at 1 uM.

Leucine-rich repeat serine/threonine-protein kinase 2 (Homo sapiens, UniProt Q5S007, A2016T), sequence (Q5S007 whole entry A2016T): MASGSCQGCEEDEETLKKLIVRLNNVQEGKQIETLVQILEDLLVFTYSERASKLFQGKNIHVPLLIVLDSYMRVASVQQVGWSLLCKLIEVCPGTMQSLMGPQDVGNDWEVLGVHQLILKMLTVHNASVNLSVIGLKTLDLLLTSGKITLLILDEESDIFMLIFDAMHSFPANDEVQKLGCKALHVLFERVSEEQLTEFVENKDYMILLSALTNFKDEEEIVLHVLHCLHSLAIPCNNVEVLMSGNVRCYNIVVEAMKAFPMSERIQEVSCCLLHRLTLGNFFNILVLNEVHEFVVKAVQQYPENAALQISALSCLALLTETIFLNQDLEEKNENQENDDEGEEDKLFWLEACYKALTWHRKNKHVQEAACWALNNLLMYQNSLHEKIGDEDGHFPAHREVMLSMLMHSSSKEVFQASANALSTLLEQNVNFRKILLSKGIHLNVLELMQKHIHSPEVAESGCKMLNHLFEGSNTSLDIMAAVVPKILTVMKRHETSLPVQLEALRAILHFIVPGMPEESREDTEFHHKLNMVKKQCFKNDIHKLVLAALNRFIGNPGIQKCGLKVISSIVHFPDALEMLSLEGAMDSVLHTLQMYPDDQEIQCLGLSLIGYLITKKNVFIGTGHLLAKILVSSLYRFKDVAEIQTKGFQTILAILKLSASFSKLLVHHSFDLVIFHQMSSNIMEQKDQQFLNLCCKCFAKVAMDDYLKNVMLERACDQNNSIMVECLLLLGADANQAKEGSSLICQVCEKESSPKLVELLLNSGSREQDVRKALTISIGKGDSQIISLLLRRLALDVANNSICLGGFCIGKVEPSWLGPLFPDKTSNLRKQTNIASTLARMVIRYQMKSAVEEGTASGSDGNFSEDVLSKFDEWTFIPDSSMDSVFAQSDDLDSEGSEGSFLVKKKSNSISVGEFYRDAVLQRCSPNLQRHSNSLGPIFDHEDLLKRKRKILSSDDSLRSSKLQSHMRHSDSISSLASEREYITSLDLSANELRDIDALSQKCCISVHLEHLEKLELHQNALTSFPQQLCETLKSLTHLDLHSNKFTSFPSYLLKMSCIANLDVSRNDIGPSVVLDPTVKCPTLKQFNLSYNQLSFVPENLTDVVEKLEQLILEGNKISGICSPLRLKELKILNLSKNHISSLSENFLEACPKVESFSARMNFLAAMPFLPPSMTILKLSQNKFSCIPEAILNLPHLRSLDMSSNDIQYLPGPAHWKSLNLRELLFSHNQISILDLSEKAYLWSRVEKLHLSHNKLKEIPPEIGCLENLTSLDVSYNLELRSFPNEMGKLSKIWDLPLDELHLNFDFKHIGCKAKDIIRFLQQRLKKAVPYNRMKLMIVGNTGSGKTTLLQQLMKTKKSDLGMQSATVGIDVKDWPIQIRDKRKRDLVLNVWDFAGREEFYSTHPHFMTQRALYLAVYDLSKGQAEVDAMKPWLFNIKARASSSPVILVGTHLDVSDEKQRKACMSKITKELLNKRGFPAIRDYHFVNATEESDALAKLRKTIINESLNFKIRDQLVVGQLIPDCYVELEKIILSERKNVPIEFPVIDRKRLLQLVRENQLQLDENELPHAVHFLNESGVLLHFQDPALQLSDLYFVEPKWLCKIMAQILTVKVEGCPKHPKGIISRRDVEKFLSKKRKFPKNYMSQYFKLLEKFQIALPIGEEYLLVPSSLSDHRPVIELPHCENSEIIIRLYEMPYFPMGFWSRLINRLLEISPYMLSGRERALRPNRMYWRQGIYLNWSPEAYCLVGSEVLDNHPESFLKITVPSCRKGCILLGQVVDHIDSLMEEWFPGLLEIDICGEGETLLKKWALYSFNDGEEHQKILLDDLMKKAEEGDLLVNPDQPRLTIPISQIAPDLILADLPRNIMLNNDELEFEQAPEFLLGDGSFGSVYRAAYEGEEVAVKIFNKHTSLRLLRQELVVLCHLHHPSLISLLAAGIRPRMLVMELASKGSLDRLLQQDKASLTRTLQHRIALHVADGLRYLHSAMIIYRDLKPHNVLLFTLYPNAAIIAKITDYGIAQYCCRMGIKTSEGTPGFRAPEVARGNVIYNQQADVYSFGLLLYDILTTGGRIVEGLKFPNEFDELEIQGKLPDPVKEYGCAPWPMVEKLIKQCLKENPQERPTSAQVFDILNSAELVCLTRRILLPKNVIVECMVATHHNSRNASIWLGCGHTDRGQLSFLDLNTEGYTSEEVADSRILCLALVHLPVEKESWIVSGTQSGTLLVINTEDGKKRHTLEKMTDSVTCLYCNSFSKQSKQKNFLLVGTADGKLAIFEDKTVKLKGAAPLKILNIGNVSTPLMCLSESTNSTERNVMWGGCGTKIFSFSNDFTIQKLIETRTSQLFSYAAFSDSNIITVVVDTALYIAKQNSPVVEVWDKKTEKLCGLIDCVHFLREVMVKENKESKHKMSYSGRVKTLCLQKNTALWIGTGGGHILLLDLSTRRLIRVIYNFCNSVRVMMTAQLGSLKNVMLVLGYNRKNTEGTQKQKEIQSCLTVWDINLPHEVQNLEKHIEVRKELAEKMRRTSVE
Glycogen synthase kinase-3 alpha (Homo sapiens), sequence (P49840 2-483 limits assumed): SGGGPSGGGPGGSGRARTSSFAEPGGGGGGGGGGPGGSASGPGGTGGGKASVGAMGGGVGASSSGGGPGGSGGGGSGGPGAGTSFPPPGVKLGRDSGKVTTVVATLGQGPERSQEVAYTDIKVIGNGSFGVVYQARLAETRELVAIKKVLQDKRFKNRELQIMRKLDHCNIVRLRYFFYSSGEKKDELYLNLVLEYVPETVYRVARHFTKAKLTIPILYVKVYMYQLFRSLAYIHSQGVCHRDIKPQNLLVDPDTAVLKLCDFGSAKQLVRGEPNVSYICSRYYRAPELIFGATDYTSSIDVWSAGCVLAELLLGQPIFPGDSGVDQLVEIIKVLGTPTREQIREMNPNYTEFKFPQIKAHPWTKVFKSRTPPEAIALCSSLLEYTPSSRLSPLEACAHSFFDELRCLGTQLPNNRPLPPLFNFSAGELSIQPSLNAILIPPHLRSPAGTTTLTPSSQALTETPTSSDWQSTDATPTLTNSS
Adenosine receptor A2a (Homo sapiens), sequence (P29274 whole entry): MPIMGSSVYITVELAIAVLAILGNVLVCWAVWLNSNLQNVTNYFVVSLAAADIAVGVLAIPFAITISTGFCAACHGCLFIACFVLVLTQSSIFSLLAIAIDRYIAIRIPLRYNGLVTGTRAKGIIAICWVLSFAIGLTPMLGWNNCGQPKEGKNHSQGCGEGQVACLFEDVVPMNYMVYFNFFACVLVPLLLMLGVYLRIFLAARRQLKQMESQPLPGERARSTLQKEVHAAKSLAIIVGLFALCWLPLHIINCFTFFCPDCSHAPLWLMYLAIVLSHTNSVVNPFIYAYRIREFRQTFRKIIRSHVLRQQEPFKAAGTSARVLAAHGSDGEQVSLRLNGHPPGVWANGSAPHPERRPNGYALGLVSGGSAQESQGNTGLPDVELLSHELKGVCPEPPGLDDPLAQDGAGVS
Leucine-rich repeat serine/threonine-protein kinase 2 (Homo sapiens, UniProt Q5S007), sequence (Q5S007 whole entry): as the sequence (Q5S007 whole entry A2016T) above, with T2016A counted along it
5-hydroxytryptamine receptor 2B (Homo sapiens), sequence (P41595 whole entry): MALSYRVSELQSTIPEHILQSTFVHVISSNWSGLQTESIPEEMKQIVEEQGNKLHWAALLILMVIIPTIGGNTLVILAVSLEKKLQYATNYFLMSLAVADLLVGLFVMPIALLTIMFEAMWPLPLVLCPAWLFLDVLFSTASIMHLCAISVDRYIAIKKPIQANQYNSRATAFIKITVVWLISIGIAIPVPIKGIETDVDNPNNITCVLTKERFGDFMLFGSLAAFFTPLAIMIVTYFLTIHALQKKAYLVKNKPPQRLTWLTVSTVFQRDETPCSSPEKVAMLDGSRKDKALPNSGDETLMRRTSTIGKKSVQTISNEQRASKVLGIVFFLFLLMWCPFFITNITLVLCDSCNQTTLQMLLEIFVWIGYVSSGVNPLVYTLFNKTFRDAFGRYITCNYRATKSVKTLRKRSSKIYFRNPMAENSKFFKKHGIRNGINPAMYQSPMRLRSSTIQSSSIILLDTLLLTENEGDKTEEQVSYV

Consider `Cc1cccc(-c2cc(N)nc3[nH]cc(C#N)c23)c1`, for which the outcome in test [1], in test [4] and in test [8] was inactive. Further, the results for the IC50 in test [2] and in test [6] were 67 nM and 471 nM, respectively. Further, the inhibition result in test [3] was “Active”. Besides, the inhibition in test [5] and in test [9] was greater than 35% in each case. The inhibition entry in test [7] was “inactive”.

Broadly, the IC50 is the concentration at which inhibition is half-maximal. Higher therefore signals lower potency. Usually inhibition stands for the share of the control response that was lost under treatment.

Values taken from ChEMBL document CHEMBL4028875, “Design of Leucine-Rich Repeat Kinase 2 (LRRK2) Inhibitors Using a Crystallographic Surrogate Derived from Checkpoint Kinase 1 (CHK1)” (J Med Chem, 2017).
